Published values collected from several papers.
Each line is one published result; the experiments were not run side by side.
Organism: Staphylococcus aureus
Observed: microbial growth

Structure (SMILES) | test | system | setting | inhibition zone
Cc1nn(-c2nc3ccccc3s2)c2c1C(=O)c1ccccc1-2 | well diffusion | NCIM5021 | 1000 µg/mL | 11 mm
CCOC(=O)C1=C(C)N2NC(C)(c3ccccc3O)N(C(Cc3c[nH]c4ccccc34)C(=O)O)C2=NC1c1ccc(Cl)cc1 (stereo not drawn) | – | ATCC25923 | 10 µg/mL, 24 h | 18 mm
COc1ccc2nc(-n3nc(C)c4c3-c3ccccc3C4=O)sc2c1 | well diffusion | NCIM5021 | 125 µg/mL | 11 mm
CC(=O)C1=C(C)N2NC(C)(c3ccccc3O)N(C(Cc3c[nH]c4ccccc34)C(=O)O)C2=NC1c1ccc(Cl)cc1 (stereo not drawn) | – | ATCC25923 | 15 µg/mL, 24 h | 33 mm
CC1(C)S[C@@H]2[C@H](NC(=O)[C@H](N)c3ccc(O)cc3)C(=O)N2[C@H]1C(=O)O | disc diffusion | ATCC29213 | 250 µg/mL | 9.37 mm
CC(C)Cc1nn(-c2nc3ccc(Cl)cc3s2)c2c1C(=O)c1ccccc1-2 | well diffusion | NCIM5021 | 1000 µg/mL | 11 mm
CC(C(=O)O)N1C2=NC(c3ccc(Cl)cc3)C3=C(OC(C)(C)OC3=O)N2NC1(C)c1ccccc1O (stereo not drawn) | – | ATCC25923 | 15 µg/mL, 24 h | 24 mm
CN[C@H](CC(C)C)C(=O)N[C@H]1C(=O)N[C@@H](CC(N)=O)C(=O)N[C@H]2C(=O)N[C@H]3C(=O)N[C@H](C(=O)N[C@H](C(=O)O)c4cc(O)cc(O)c4-c4cc3ccc4O)[C@H](O)c3ccc(c(Cl)c3)Oc3cc2cc(c3O[C@@H]2O[C@H](CO)[C@@H](O)[C@H](O)[C@H]2O[C@H]2C[C@](C)(N)[C@H](O)[C@H](C)O2)Oc2ccc(cc2Cl)[C@H]1O | disc diffusion | ATCC29213 | 15.6 µg/disc, 24 h | 16 mm
Cc1ccc2nc(-n3nc(C(C)C)c4c3-c3ccccc3C4=O)sc2c1 | well diffusion | NCIM5021 | 500 µg/mL | 13 mm
CC(=O)C1=C(C)N2NC(c3ccccc3O)N(C(Cc3c[nH]c4ccccc34)C(=O)O)C2=NC1c1ccc(Cl)cc1 (stereo not drawn) | – | ATCC25923 | 10 µg/mL, 24 h | 19 mm
COc1cc(C=Cc2cc(-c3ccc(N(C)C)cc3)nc(O)n2)ccc1O | disc diffusion | ATCC29213 | 250 µg/mL | 6 mm
Cc1cc(N)c2ccccc2[n+]1CCCCCCCCCC[n+]1c(C)cc(N)c2ccccc21 | disc diffusion | – | 50 µg/disc | 9 mm
CCOC(=O)C1=C(C)N2NC(c3ccccc3O)N(C(Cc3c[nH]c4ccccc34)C(=O)O)C2=NC1c1ccc(Cl)cc1 (stereo not drawn) | – | ATCC25923 | 15 µg/mL, 24 h | 33 mm
CC(C)c1nn(-c2nc3ccccc3s2)c2c1C(=O)c1ccccc1-2 | well diffusion | NCIM5021 | 1000 µg/mL | 12 mm
COc1cc(C=CC(=O)CC(c2ccc([N+](=O)[O-])cc2)n2ccnc2)ccc1O (stereo not drawn) | disc diffusion | ATCC29213 | 250 µg/mL | 6 mm
N#Cc1c(-c2ccc(Cl)cc2)nc2n(c1=O)NC(c1ccccc1O)N2C(Cc1c[nH]c2ccccc12)C(=O)O (stereo not drawn) | – | ATCC25923 | 15 µg/mL, 24 h | 32 mm
[H]/N=C(/N)N[C@H]1[C@H](O)[C@@H](O)[C@H](O[C@@H]2O[C@@H](C)[C@](O)(C=O)[C@H]2O[C@@H]2O[C@@H](CO)[C@H](O)[C@@H](O)[C@@H]2NC)[C@@H](N/C(N)=N\[H])[C@@H]1O | well diffusion | NCIM5021 | 125 µg/mL | 20 mm
COc1cc(C=CC(=O)CC(c2ccc(N(C)C)cc2)n2ccnc2)ccc1O (stereo not drawn) | disc diffusion | ATCC29213 | 250 µg/mL | 9 mm
